# The source made the active and inactive calls. The rule behind the calls is not given here.
# How the values were obtained:
# Lacticaseibacillus casei [1] = experiment: Inhibition of 5-[14C]methyltetrahydrofolate uptake in Lactobacillus casei at 1 X 10^-4 M relative to control; type: functional
# Method in brief: (§1)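 Cells (1.0 × 10⁹, 1.0 mg dry weight) in 0.1 M potassium phosphate pH 6.5 with 1% glucose and […] (40000 cpm) 5-[¹⁴C]methyltetrahydrofolate, 1.0 mL total. Incubated 1 min at 37 °C, then stopped by membrane filtration with three ice-cold saline washes. Dried filters were scintillation counted. Uptake is compared with a control.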
# [2] = target: T1, Thymidylate synthase (Lactobacillus casei) (UniProt P00469); experiment: Inhibition of Lactobacillus casei thymidylate synthase assessed as conversion of dUMP32 to dTP32PP at 1 X 10^-4 M after 30 mins relative to control; conditions: Lacticaseibacillus casei
# T1 sequence (whole entry): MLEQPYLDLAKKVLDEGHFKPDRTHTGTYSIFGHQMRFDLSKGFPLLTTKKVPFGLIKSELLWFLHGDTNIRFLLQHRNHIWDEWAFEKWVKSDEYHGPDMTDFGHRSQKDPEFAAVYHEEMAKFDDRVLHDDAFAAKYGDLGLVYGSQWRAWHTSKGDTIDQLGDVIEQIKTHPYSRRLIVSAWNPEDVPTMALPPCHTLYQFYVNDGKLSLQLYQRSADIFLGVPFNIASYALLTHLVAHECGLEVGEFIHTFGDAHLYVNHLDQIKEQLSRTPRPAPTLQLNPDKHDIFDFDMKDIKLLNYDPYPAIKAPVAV
# [3] = target: Dihydrofolate reductase (Lactobacillus casei) (UniProt P00381); experiment: Inhibition of Lactobacillus casei DHFR at 1 X 10^-4 M relative to control; conditions: Lacticaseibacillus casei
# Chain of Dihydrofolate reductase (Lactobacillus casei) (P00381 whole entry): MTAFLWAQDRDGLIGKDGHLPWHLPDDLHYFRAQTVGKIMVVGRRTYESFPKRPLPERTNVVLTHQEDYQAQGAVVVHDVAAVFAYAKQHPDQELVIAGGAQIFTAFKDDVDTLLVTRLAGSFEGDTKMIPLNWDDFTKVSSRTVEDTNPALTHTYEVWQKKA
# Lacticaseibacillus casei [4] = experiment: Antibacterial activity against methotrexate-resistant Lactobacillus casei assessed as growth inhibition up to 4 ug/ml; type: functional, organism-based
# Enterococcus faecium [5] = experiment: Antibacterial activity against Streptococcus faecium ATCC 8043 assessed as growth inhibition; type: functional
# Enterococcus faecium [6] = experiment: Antibacterial activity against methotrexate-resistant Streptococcus faecium assessed as growth inhibition up to 4 ug/ml; type: functional, organism-based
# Lacticaseibacillus casei [7] = experiment: Antibacterial activity against Lactobacillus casei ATCC 7469 assessed as growth inhibition; type: functional
# [8] = target: T1, Thymidylate synthase (Lactobacillus casei); experiment: Inhibition of Lactobacillus casei thymidylate synthase assessed as conversion of dUMP32 to dTP32PP at 6 X 10^-5 M after 30 mins relative to control; conditions: Lacticaseibacillus casei
# Pediococcus = experiment: Antimicrobial activity against Pediococcus cerevisiae ATCC 8081 assessed as growth inhibition; type: functional
# Lacticaseibacillus casei [9] = experiment: Inhibition of 5-[14C]methyltetrahydrofolate uptake in Lactobacillus casei at 4 X 10^-7 M relative to control; type: functional; method in brief: as §1
# [10] = target: Dihydrofolate reductase (Lactobacillus casei) (UniProt P00381); experiment: Inhibition of Lactobacillus casei DHFR at 6.2 X 10^-5 M relative to control; conditions: Lacticaseibacillus casei
# Lacticaseibacillus casei [11] = experiment: Inhibition of 5-[14C]methyltetrahydrofolate uptake in Lactobacillus casei at 1.6 X 10^-6 M relative to control; type: functional; method in brief: as §1
# Lacticaseibacillus casei [12] = experiment: Inhibition of 5-[14C]methyltetrahydrofolate uptake in Lactobacillus casei at 1.5 X 10^-5 M relative to control; type: functional; method in brief: as §1
smiles,measurement,setting,value
COC(=O)c1ccc(CN(CC2=Nc3c(N)nc(N)nc3NC2)S(=O)(=O)c2ccc(C)cc2)cc1,inhibition at 100 µM,Lacticaseibacillus casei [1],32%
same,inhibition,[2],0%
same,inhibition,[3],0%
Cc1ccc(S(=O)(=O)N(Cc2ccc(C(=O)N[C@@H](CCC(=O)O)C(=O)O)cc2)Cc2cnc3nc(N)nc(O)c3n2)cc1,growth inhibition (GI),Lacticaseibacillus casei [4],inactive
same,growth inhibition (GI),Enterococcus faecium [5],inactive
same,growth inhibition (GI),Enterococcus faecium [6],inactive
same,growth inhibition (GI),Lacticaseibacillus casei [7],inactive
same,inhibition,[8],12%
same,growth inhibition (GI),Pediococcus,inactive
same,inhibition at 0.4 µM,Lacticaseibacillus casei [9],50%
same,inhibition,[3],32%
Cc1ccc(S(=O)(=O)N(Cc2ccc(C(=O)N[C@@H](CCC(=O)O)C(=O)O)cc2)Cc2cnc3nc(N)nc(N)c3n2)cc1,growth inhibition (GI),Lacticaseibacillus casei [4],inactive
same,inhibition,[10],50%
same,inhibition,[2],20%
same,GI50,Enterococcus faecium [5],3.8 µg/mL
same,growth inhibition (GI),Enterococcus faecium [6],inactive
same,GI50,Lacticaseibacillus casei [7],0.2 µg/mL
same,growth inhibition (GI),Pediococcus,inactive
same,inhibition at 0.4 µM,Lacticaseibacillus casei [9],50%
Cc1ccc(S(=O)(=O)N(Cc2ccc(C(=O)O)cc2)Cc2cnc3nc(N)nc(N)c3n2)cc1,inhibition,[2],0%
same,inhibition at 1.6 µM,Lacticaseibacillus casei [11],50%
same,inhibition,[3],17%
Cc1ccc(S(=O)(=O)N(Cc2ccc(C(=O)O)cc2)Cc2cnc3nc(N)nc(O)c3n2)cc1,inhibition,[8],15%
same,inhibition,[3],25%
COC(=O)c1ccc(CN(Cc2cnc3nc(N)nc(O)c3n2)S(=O)(=O)c2ccc(C)cc2)cc1,inhibition,[8],16%
same,inhibition at 15 µM,Lacticaseibacillus casei [12],50%
same,inhibition,[3],23%

# From ChEMBL document CHEMBL3244306, “Folate analogues altered in the C9-N10 bridge region: N10-Toxylisohomofolic acid and N10-Toxylisohomoaminopterin” (1978)
